The source of these data is ChEMBL document CHEMBL4706503, “A novel pipeline of 2-(benzenesulfonamide)-N-(4-hydroxyphenyl) acetamide analgesics that lack hepatotoxicity and retain antipyresis” (Eur J Med Chem, 2020).

The structures appear in SMILES notation. The source made the active and inactive calls. The calls are words filed in the database; no cut-off is given here.

For data set [1], the system named is Mus musculus. Nature of the data set: Analgesic activity in po dosed CD1 mouse assessed as inhibition of acetic acid-induced abdominal writhing treated with acetic acid 25 mins post drug administration and measured after 5 mins for 10 mins. Format: functional. The following applies: 40 min. An outline of the steps: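 Male CD1 mice fasted 15 h; drug suspended in 0.9% NaCl with ≤10% DMSO given po at 5, 10, 20, 40, 80 mg/kg. 0.4% acetic acid 10 mL/kg ip 25 min later; writhes counted 10 min starting 5 min after acid. Compared to vehicle; mean ± SEM, n > 15 per group; ED50 from dose-response curves.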
Background: In writhing tests, fewer writhes than in controls are read as antinociception.

Data set [2] concerns HepaRG. Nature of the data set: Hepatotoxicity in human HepaRG cells assessed as decrease in GSH level at 50 to 5000 uM measured after 6 to 24 hrs by Thiol tracker violet dye based fluorescence analysis. Format: toxicity, cell-based. The following applies: dose lower 50 µM, time lower 6 hrs, dose upper 5000 µM, time upper 24 hrs. The method, boiled down: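 HepaRG cells (80% confluent, serum-starved 6–8 h) exposed to 50, 100, 1000 or 5000 μM for 6, 12 or 24 h. Medium then removed and cells rinsed with D-PBS-conditioned medium. Cells were stained 30 min with ThiolTracker Violet; fluorescence read at ex 404/em 526 nm and reported as RFU for cellular GSH.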

The nature of data set [3]: Hepatotoxicity in CD1 mouse assessed as increase in nitrotyrosine formation in liver at 600 mg/kg, po measured after 12 hrs by nitrotyrosine immunostaining based optical microscopy. The following applies: in vivo.
For data set [4], the system named is HepaRG. Kind of data set: Hepatotoxicity in human HepaRG cells assessed as increase in lactate dehydrogenase release at 50 to 5000 uM […]. Format: toxicity, cell-based. The note with it: dose 50-5000 µM.
Data set [5] is described as follows: Renal toxicity in CD1 mouse assessed as increase in serum creatinine level at 600 mg/kg, po measured after 12 hrs. The note with it: in vivo. Format: organism-based. An outline of the steps: (§1)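 Male CD1 mice fasted 15 h, given 600 mg/kg po, then fed ad libitum for 12 h. Whole blood taken by transcardial perfusion under 5% isoflurane, without anticoagulant, clotted 0.5 h at 25 °C, spun 1000 g 5 min at 4 °C. Serum stored at −80 °C, then assayed with commercial kits. n = 5 mice per compound; vehicle 0.9% NaCl.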

Data set [6] can be described thus: Hepatotoxicity in CD1 mouse assessed as increase in apoptotic nuclei at 600 mg/kg, po measured after 12 hrs by TUNEL staining. Format: toxicity, organism-based. The following applies: in vivo. The method, boiled down:
(§2)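 At 12 h, mice under 5% isoflurane were exsanguinated with saline and perfusion-fixed with 10% NBF; livers fixed 24 h, moved to 80% EtOH, paraffin-embedded and sectioned. Stains: H&E (100x), nitrotyrosine, ZO-1 (200x; 3D stacks at 1000x), TUNEL (200x).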

A short description of data set [7]: Hepatotoxicity in CD1 mouse assessed as increase in serum alkaline phosphatase level at 600 mg/kg, po measured after 12 hrs. Format: toxicity, organism-based. The note with it: in vivo. An outline of the steps: as §1
The target of data set [8] is Cytochrome P450 2D6 (Homo sapiens, UniProt P10635). Kind of data set: Inhibition of CYP2D6 (unknown origin) in baculosomes preincubated for 20 mins followed by addition of CYP enzyme-specific substrate and NADP+ and measured after 30 mins by fluorescence based analysis. Format: ADME. The method, boiled down: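 Vivid fluorogenic screen: each compound was premixed with CYP baculosomes and a regeneration system (glucose-6-phosphate plus G6P dehydrogenase) for 20 min at room temperature. Isozyme-specific substrate and NADP+ were then added for 30 min at room temperature. Reaction stopped with 0.5 M Tris base; metabolite fluorescence read. IC50 taken from 10-point titration curves.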

Data set [9] can be described thus: Hepatotoxicity in CD1 mouse assessed as increase in serum alanine aminotransferase level at 600 mg/kg, po measured after 12 hrs. Format: toxicity, organism-based. The note with it: in vivo. An outline of the steps:
as §1

Data set [10] is described as follows: Hepatotoxicity in CD1 mouse assessed as increase in serum aspartate aminotransferase level at 600 mg/kg, po measured after 12 hrs. Format: toxicity, organism-based. The following applies: in vivo. The method, boiled down:
as §1

The nature of data set [11]: Drug metabolism in CD1 mouse serum assessed as NAPQI formation at 600 mg/kg, po measured after 12 hrs by LC-MS/MS analysis. Format: ADME, organism-based. The following applies: in vivo. An outline of the steps: (§3)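 Male CD1 mice dosed at 600 mg/kg (ip or po). Serum extracted twice with 3 vol ethyl acetate on ice (30 min, 3000 g spin), dried under N2, redissolved in 1:1 MeOH:H2O. LC-MS/MS in positive electrospray MRM mode monitoring m/z 150.3→108.1, identity checked against spiked NAPQI standard retention time (5.1 min).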

Data set [12] in a line: Hepatotoxicity in CD1 mouse assessed as loss of chicken wire hepatic tight junctions at 600 mg/kg, po measured after 12 hrs by ZO-1 staining based optical microscopy. The following applies: in vivo. Format: toxicity, organism-based. The method, boiled down: as §2
The nature of data set [13]: Hepatotoxicity in CD1 mouse assessed as centrilobular hepatic hemorrhagic necrosis at 600 mg/kg, po measured after 12 hrs by hematoxylin and eosin staining based optical microscopy. Format: toxicity, organism-based. The note with it: in vivo. An outline of the steps: as §2
Data set [14] in a line: Drug metabolism in CD1 mouse serum assessed as NAPQI formation at 600 mg/kg, ip measured after 12 hrs by LC-MS/MS analysis. Format: ADME, organism-based. The following applies: in vivo. The method, boiled down:
as §3

Data set [15] has as its system Mus musculus. Nature of the data set: Antipyretic activity against Baker's yeast-induced hyperthermia model in CD1 mouse at 80 mg/kg, po at 2 hrs post-injection by thermometer based analysis. Format: functional, organism-based. An outline of the steps: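 Male CD1 mice fasted overnight (15 h); baseline rectal temperature taken, then ip pyrogen (15% baker's yeast, 0.1 mL/kg). Rectal temperature read 4 h later; only febrile animals used, grouped by equal mean temperature. Drug or 0.9% NaCl given po at 80 mg/kg; rectal temperature recorded 2 h later; fall compared with 4 h fever value. Mean ± SEM, n = 10; one-way ANOVA with Sidak post-hoc.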

Data set [16] concerns Rattus norvegicus. Kind of data set: Analgesic activity in ip dosed complete freund's adjuvant-induced Sprague Dawley rat model of hyperalgesia assessed as inhibition of inflammatory pain measured after 30 mins by von Frey analgesimetric method. Format: functional. The note with it: 0.5 h.

Chain of Cytochrome P450 2D6 (P10635 whole entry): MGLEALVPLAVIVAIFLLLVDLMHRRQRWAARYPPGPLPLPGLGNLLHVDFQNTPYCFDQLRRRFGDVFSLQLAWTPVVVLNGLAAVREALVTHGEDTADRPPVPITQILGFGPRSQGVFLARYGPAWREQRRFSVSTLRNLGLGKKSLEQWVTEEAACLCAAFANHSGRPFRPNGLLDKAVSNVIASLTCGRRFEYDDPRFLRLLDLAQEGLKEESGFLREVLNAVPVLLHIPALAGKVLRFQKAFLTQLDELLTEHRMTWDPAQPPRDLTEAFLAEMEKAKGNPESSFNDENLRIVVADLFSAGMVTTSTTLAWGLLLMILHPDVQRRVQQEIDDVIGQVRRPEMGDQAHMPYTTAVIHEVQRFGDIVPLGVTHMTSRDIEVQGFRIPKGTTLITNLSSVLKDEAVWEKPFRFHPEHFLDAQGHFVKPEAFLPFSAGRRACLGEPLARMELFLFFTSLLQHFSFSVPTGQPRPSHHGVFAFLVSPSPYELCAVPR

The ED50 is the dose at which the effect has come halfway, by size or by number of responders. As usually defined, the IC50 is the midpoint of a concentration-inhibition curve. Consider `CC(=O)Nc1ccc(O)cc1` [ACETAMINOPHEN], for which the 50% effective dose (ED50) worked out at 68.6 µmol/kg in [1] and 245 µmol/kg in data set [16]. Also, the Activity result in [2], in [3], in [4], in data set [5], in data set [6] and in [7] was “Toxic” in each case. Moreover, the Activity entry in [9], in data set [10], in data set [12] and in [13] was “Toxic” throughout. The IC50 in data set [8] was more than 10 µM. The Drug metabolism entry in data set [11] and in data set [14] was “Metabolite_Detected” throughout. For the same compound, in [15], the outcome was Active.
